These results are taken from ChEMBL document CHEMBL1134088, “Fine Tuning of physico-chemical parameters to optimise a new series of novobiocin analogues” (Bioorg Med Chem Lett, 2001).

Values after ≈ are worked out from the molar mass of the structure shown.

The test system of series [1] is Staphylococcus aureus. Kind of series: Compound was evaluated for its minimum inhibitory concentration against Staphylococcus aureus. The class given is functional. The method, boiled down:
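MIC by 2-fold broth microdilution, read after 24-h incubation; S. aureus strain 011HT3, no particular resistance phenotype.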

In another series the target is DNA gyrase (Escherichia coli, UniProt P0AES4+P0AES6). Put plainly: Inhibitory activity against Escherichia coli DNA gyrase. The class given is protein-complex assay.
Series [2] in a line: pKa value was determined. The class given is physicochemical.
For series [3], the system named is Staphylococcus aureus. Put plainly: Compound was evaluated for its minimum inhibitory concentration against Staphylococcus aureus in presence of 10% serum. Format: functional. Summed up: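 MIC against S. aureus strain 011HT3 (no particular resistance phenotype) in medium containing serum proteins; 2-fold broth microdilution, read after 24-h incubation.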

One may read the MIC as the lowest concentration that inhibits growth of the organism. Broadly, the IC50 is the concentration needed to halve the response being measured. Low readings indicate greater potency in that assay, high ones weaker potency in that assay. As a reminder, the pKa is the pH at which an ionisable group is half protonated. A lower pKa goes with a group that gives up its proton readily. In the case of `CO[C@@H]1[C@@H](OC(=O)c2ccc(C)[nH]2)[C@@H](O)[C@H](Oc2ccc3c(N4CCN(C)CC4)c(Cl)c(=O)oc3c2C)OC1(C)C`, the MIC against Staphylococcus aureus [1] came out at 1.2 µg/mL (≈ 2.03 µM); with Staphylococcus aureus [3] it was 20 µg/mL. The IC50 at DNA gyrase is 847 nM. In series [2], this compound displayed a pKa of 7.4.

In the case of `CO[C@@H]1[C@@H](OC(=O)c2ccc(C)[nH]2)[C@@H](O)[C@H](Oc2ccc3c(N4CC(C)NC(C)C4)cc(=O)oc3c2C)OC1(C)C` (some centres not stated), the MIC in the series with Staphylococcus aureus [1] was found to be 2.5 µg/mL (≈ 4.39 µM); in the series on Staphylococcus aureus [3] it was 2.5 µg/mL. On DNA gyrase, the IC50 was 281 nM. The same compound returned a pKa in series [2] of 8.

Turning to `CO[C@@H]1[C@@H](OC(=O)c2ccc(C)[nH]2)[C@@H](O)[C@H](Oc2ccc3c(N(C)CCN(C)C)cc(=O)oc3c2C)OC1(C)C`, the MIC against Staphylococcus aureus [1] turned out to be 5 µg/mL (≈ 8.97 µM); with Staphylococcus aureus [3], 5 µg/mL. The IC50 on DNA gyrase is 628 nM. Moreover, the pKa in series [2] was found to be 8.2.

In the case of `CO[C@@H]1[C@@H](OC(N)=O)[C@@H](O)[C@H](Oc2ccc3c(O)c(NC(=O)c4ccc(O)c(CC=C(C)C)c4)c(=O)oc3c2C)OC1(C)C` [NOVOBIOCIN], the MIC was below 0.04 µg/mL with Staphylococcus aureus [1] and 2.5 µg/mL in the series with Staphylococcus aureus [3]. This compound yielded a pKa in series [2] of 3.6.

For `CO[C@@H]1[C@@H](OC(=O)c2ccc(C)[nH]2)[C@@H](O)[C@H](Oc2ccc3c(N4CCN(C)CC4)cc(=O)oc3c2C)OC1(C)C`, the values for the MIC against Staphylococcus aureus [1] and in the series on Staphylococcus aureus [3] were 0.15 µg/mL (≈ 0.27 µM) and 0.3 µg/mL, respectively. The compound also showed an IC50 against DNA gyrase of 540 nM. Moreover, the pKa in series [2] is 7.3.

For the compound `CO[C@@H]1[C@@H](OC(=O)c2ccc(C)[nH]2)[C@@H](O)[C@H](Oc2ccc3c(N4CC[N+](C)(C)CC4)cc(=O)oc3c2C)OC1(C)C`, the MIC against Staphylococcus aureus [1] and in the series with Staphylococcus aureus [3] was above 40 µg/mL in each case. The compound also showed an IC50 against DNA gyrase of 245 nM.

As to `CO[C@@H]1[C@@H](OC(=O)c2ccc(C)[nH]2)[C@@H](O)[C@H](Oc2ccc3c(N4CCNC(C)C4)cc(=O)oc3c2C)OC1(C)C` (some centres not stated), the figures for the MIC against Staphylococcus aureus [1] and in the series with Staphylococcus aureus [3] were 2.5 µg/mL (≈ 4.5 µM) and 2.5 µg/mL, respectively. The IC50 against DNA gyrase is 225 nM. The compound further had a pKa in series [2] of 8.3.

As for `CCN1CCN(c2cc(=O)oc3c(C)c(O[C@@H]4OC(C)(C)[C@H](OC)[C@@H](OC(=O)c5ccc(C)[nH]5)[C@H]4O)ccc23)CC1`, the MIC in the series with Staphylococcus aureus [1] came to 0.6 µg/mL (≈ 1.05 µM); in the series on Staphylococcus aureus [3], 2.5 µg/mL. Moreover, the IC50 at DNA gyrase is 439 nM. This compound also showed a pKa in series [2] of 7.5.

For `CO[C@@H]1[C@@H](OC(=O)c2ccc(C)[nH]2)[C@@H](O)[C@H](Oc2ccc3c(N4CCNCC4)cc(=O)oc3c2C)OC1(C)C`, the MIC amounted to 5 µg/mL (≈ 9.23 µM) with Staphylococcus aureus [1] and 5 µg/mL in the series with Staphylococcus aureus [3]. This compound also gave an IC50 at DNA gyrase of 231 nM. For the same compound, the pKa in series [2] is 8.3.

On to `CO[C@@H]1[C@@H](OC(=O)c2ccc(C)[nH]2)[C@@H](O)[C@H](Oc2ccc3c(N4CCN(c5ccccn5)CC4)cc(=O)oc3c2C)OC1(C)C`, for which the figures for the MIC against Staphylococcus aureus [1] and in the series with Staphylococcus aureus [3] were 0.3 µg/mL (≈ 0.485 µM) and 10 µg/mL, respectively. At DNA gyrase, this compound showed an IC50 of 1780 nM. Besides, the pKa in series [2] was determined as 5.5.

For the compound `CO[C@@H]1[C@@H](OC(=O)c2ccc(C)[nH]2)[C@@H](O)[C@H](Oc2ccc3c(N4CCC(N(C)C)CC4)cc(=O)oc3c2C)OC1(C)C`, the MIC in the series with Staphylococcus aureus [1] was 2.5 µg/mL (≈ 4.28 µM); in the series on Staphylococcus aureus [3] it was 2.5 µg/mL. Also, the midpoint of inhibition against DNA gyrase, the IC50, lay at 480 nM. For the same compound, in series [2], the pKa stood at 9.
